Measurements from ChEMBL document CHEMBL3243988, “Quantitative structure-activity relationships in 2,5-bis(1-aziridinyl)-p-benzoquinone derivatives against leukemia L-1210” (1979).
Active and inactive are the calls of the source. The rule behind the calls is not given here.

Key:
Format in all cases: functional
L1210 [1] = experiment: Antileukemic activity against mouse L1210 cells allografted in BDF1 mouse
Outline: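 BDF1 mice inoculated intraperitoneally with 10⁵ L-1210 cells. Compounds were dissolved in dimethyl sulfoxide and diluted with sterile physiological saline for injection. Dosing was either chronic (QD days 1-12) or a single injection on day 1. Read-out was increase in life span (ILS) relative to untreated controls.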

L1210 [2] = experiment: Antileukemic activity against mouse L1210 cells allografted in BDF1 mouse assessed as concentration required to increase 40% life span administered as qd for 12 days
Outline: (§1)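 Chronic schedule: 10⁵ L-1210 cells given i.p. to BDF1 mice, then treatment once daily on days 1-12 with compound in DMSO diluted with sterile saline. Life span was compared with controls. MED is the dose giving 40% increase in life span; OD is the dose giving maximum ILS.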

L1210 [3] = experiment: Antileukemic activity against mouse L1210 cells allografted in BDF1 mouse assessed as concentration required to increase 40% life span administered as continuous injection; conditions: read-out: MED; outline: as §1
L1210 [4] = experiment: Chemotherapeutic index, ratio of antileukemic activity against mouse L1210 cells allografted in BDF1 mouse assessed as concentration required to give maximum increase in life span administered as continuous injection to antileukemic activity against mouse L1210 cells allografted in BDF1 mouse assessed as concentration required to increase 40% life span administered as continuous injection
Outline: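 Chemotherapeutic index was taken as OD/MED on the chronic schedule (QD days 1-12) in BDF1 mice bearing 10⁵ i.p.-inoculated L-1210 cells. OD is the dose giving maximum increase in life span; MED is the dose giving 40% ILS versus controls. Compounds were given in DMSO diluted with saline.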

L1210 [5] = experiment: Antileukemic activity against mouse L1210 cells allografted in BDF1 mouse assessed as concentration required to give maximum increase in life span administered as continuous injection; outline: as §1
L1210 [6] = experiment: Antileukemic activity against mouse L1210 cells allografted in BDF1 mouse assessed as concentration required to increase 40% life span administered for 1 day
Outline: (§2)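 Single-injection schedule: BDF1 mice received 10⁵ L-1210 cells i.p. and one dose on day 1 only, with compound dissolved in DMSO and made up in sterile saline. Survival was compared with controls. MED is the dose yielding 40% ILS; OD is the dose yielding maximal ILS.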

L1210 [7] = experiment: Antileukemic activity against mouse L1210 cells allografted in BDF1 mouse assessed as concentration required to give maximum increase in life span administered for 1 day; outline: as §2

COC(CO)C1=C(N2CC2)C(=O)C(C(CO)OC)=C(N2CC2)C1=O (stereo unspecified)
Activity (L1210 [1]): Active

COC(COC(N)=O)C1=C(N2CC2)C(=O)C(C(COC(N)=O)OC)=C(N2CC2)C1=O (stereo unspecified)
Activity (L1210 [1]): Active

CC1=C(N2CC2)C(=O)C(C(C)C)=C(N2CC2)C1=O
log(1/C) (L1210 [2]): 5.6

CO[C@@]12[C@H](COC(N)=O)C3=C(C(=O)C(C)=C(N)C3=O)N1C[C@@H]1N[C@@H]12 [MITOMYCIN]
minimal effective dose (L1210 [3]): 0.9 mg/kg | TI (L1210 [4]): 2.2 | Activity (L1210 [5]): 2 mg/kg

COC(CO[C@@H]1O[C@H](COC(C)=O)[C@@H](OC(C)=O)[C@H](OC(C)=O)[C@H]1OC(C)=O)C1=C(N2CC2)C(=O)C(C)=C(N2CC2)C1=O (stereo partly specified)
Activity (L1210 [1]): Active

COC(COC(N)=O)C1=C(N2CC2)C(=O)C(C)=C(N2CC2)C1=O (stereo unspecified) [CARBOQUONE]
minimal effective dose (L1210 [3]): 0.13 mg/kg | TI (L1210 [4]): 5.4 | Activity (L1210 [5]): 0.7 mg/kg

COC(CO)C1=C(N2CC2)C(=O)C(C)=C(N2CC2)C1=O (stereo unspecified)
log(1/C) (L1210 [2]): 6.9

CCCC1=C(N2CC2)C(=O)C(CCOC(N)=O)=C(N2CC2)C1=O
log(1/C) (L1210 [6]): 4.9

CC1=C(N2CC2)C(=O)C(CCC(=O)N(C)C)=C(N2CC2)C1=O
log(1/C) (L1210 [6]): 5.09 | log(1/C) (L1210 [7]): 4.84

CCOC(COC(N)=O)C1=C(N2CC2)C(=O)C(CC)=C(N2CC2)C1=O (stereo unspecified)
log(1/C) (L1210 [6]): 5.4

O=C1C(CCO)=C(N2CC2)C(=O)C(CCO)=C1N1CC1
log(1/C) (L1210 [7]): 5.6

CC1=C(N2CC2)C(=O)C(CCCc2ccccc2)=C(N2CC2)C1=O
log(1/C) (L1210 [7]): 3.6

CCC(COC(N)=O)C1=C(N2CC2)C(=O)C(C)=C(N2CC2)C1=O (stereo unspecified)
log(1/C) (L1210 [7]): 5.2

O=C1C=C(N2CC2)C(=O)C(N2CC2)=C1N1CC1 [TRIAZIQUONE]
minimal effective dose (L1210 [3]): 0.082 mg/kg | TI (L1210 [4]): 1.8 | Activity (L1210 [5]): 0.15 mg/kg
